Assay results: ChEMBL document CHEMBL1921672, “Design, synthesis, and qualitative structure-activity evaluations of novel β-secretase inhibitors as potential Alzheimer's drug leads” (J Med Chem, 2011)

Experiments:
[1] = Selectivity ratio of IC50 for BACE2 to IC50 for BACE1
[2] = target: T1, Beta-secretase 1 (Homo sapiens, UniProt P56817); test: Inhibition of BACE1 expressing APP Swedish mutant using rhodamine-labeled EVNLDAEFK-quencher as substrate after 60 mins by FRET analysis
[3] = target: T2, Beta-secretase 2 (Homo sapiens, UniProt Q9Y5Z0); test: Inhibition of BACE2 expressing APP Swedish mutant using rhodamine-labeled EVNLDAEFK-quencher as substrate after 60 mins by FRET analysis
T2 sequence (Q9Y5Z0 63-518 limits assumed, stated change not applied): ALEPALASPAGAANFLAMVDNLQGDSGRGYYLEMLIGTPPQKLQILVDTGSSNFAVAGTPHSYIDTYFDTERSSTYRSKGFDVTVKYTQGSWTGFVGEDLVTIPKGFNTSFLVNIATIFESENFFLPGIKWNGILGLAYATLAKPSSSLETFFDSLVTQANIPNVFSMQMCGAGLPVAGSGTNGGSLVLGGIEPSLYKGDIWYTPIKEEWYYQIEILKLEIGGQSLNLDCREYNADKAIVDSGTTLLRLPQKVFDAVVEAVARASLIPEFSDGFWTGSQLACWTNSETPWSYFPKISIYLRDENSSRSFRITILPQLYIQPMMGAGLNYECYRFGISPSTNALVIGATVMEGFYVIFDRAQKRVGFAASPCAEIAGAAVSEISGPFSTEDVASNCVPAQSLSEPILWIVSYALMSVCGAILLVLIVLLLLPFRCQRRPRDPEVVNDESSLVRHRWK

[4] = target: T1, Beta-secretase 1; test: Inhibition of BACE1 expressing APP Swedish mutant using rhodamine-labeled EVNLDAEFK-quencher as substrate after 60 mins by Michaelis-Menten equation
Method in brief: (§1)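 Same FRET set-up (750 nM peptide substrate, KM 20 μM, 1 U/mL enzyme, pH 4.5 acetate, 60 min, 25 °C). Apparent KI derived from steady-state rates with and without inhibitor (vI, v0), then converted to absolute KI by correcting for substrate concentration and KM.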

[5] = target: T2, Beta-secretase 2; test: Inhibition of BACE2 expressing APP Swedish mutant using rhodamine-labeled EVNLDAEFK-quencher as substrate after 60 mins by Michaelis-Menten equation; method in brief: as §1
[6] = target: T1, Beta-secretase 1; test: Inhibition of BACE1 in human H4 cells expressing APP Swedish K595N and M596L double mutant assessed as inhibition of amyloid beta (1 to 40) production after 24 hrs by whole cell assay; assay type: cell-based; conditions: pooled result: one value given for 2 cell lines, strains, targets or settings
Method in brief: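 H4 neuroglioma cells carrying human APP K595N/M596L, seeded at 2 × 10⁵ cells/well and grown 24 h, then given increasing compound concentrations overnight (1% DMSO negative control). Medium Aβ40 or Aβ42 measured by sandwich immunoassay: biotinylated 4G8 plus C-terminal-specific rabbit antibodies, electrochemiluminescence read-out. Viability checked by MTT (0.5 mg/mL, 3 h, 570 nm). EC50 as mean of ≥3 experiments ± SD.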

[7] = Aqueous solubility of the compound; assay type: physicochemical; conditions: water
Method in brief: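 Solubility estimated by HPLC. Salt sonicated 48 h in water, filtered through 0.45 μm, injected after a five-point calibration (1.44–18.0 mg/mL standards in acetonitrile/methanol 50:50 v/v; least-squares linear fit; triplicate injections). Reversed-phase C18 column, UV detection at 280 nm. Solubility taken where recovery began to fall with rising concentration.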

T1 sequence (P56817 whole entry): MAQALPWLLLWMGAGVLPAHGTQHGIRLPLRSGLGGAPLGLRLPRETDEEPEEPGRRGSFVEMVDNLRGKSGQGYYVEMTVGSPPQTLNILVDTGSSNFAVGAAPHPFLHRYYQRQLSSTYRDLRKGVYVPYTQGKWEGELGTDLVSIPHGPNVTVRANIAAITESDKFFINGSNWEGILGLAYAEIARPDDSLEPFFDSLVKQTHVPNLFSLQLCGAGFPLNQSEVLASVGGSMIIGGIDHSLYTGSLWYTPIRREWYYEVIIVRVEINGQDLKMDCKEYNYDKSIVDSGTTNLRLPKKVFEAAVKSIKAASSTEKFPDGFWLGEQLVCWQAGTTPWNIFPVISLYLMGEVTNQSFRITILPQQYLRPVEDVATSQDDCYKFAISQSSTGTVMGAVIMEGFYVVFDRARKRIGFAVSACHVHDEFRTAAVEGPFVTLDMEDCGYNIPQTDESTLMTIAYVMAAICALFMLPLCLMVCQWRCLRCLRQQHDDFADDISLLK

| Structure (SMILES) | Ratio IC50 [1] | IC50 [2] | IC50 [3] | Ki [4] | Ki [5] | EC50 [6] | solubility [7] |
| --- | --- | --- | --- | --- | --- | --- | --- |
| COc1ccc2nc(-c3ccc(-c4nc5ccccn5c4NC(C)(C)C)cc3)[nH]c2c1 | 1.3 | 2240 nM | 2900 nM | 2160 nM | 2810 nM | 2410 nM | – |
| CC(C)(C)Nc1c(-c2ccc(-c3nc4ccccc4[nH]3)cc2)nc2ccccn12 | – | 5510 nM | 5680 nM | 5310 nM | 5510 nM | – | – |
| Cl.Fc1ccc2nc(-c3cccc(-c4cn5ccc(F)cc5n4)c3)[nH]c2c1 | – | – | – | – | – | – | 10000 µg/mL |
| C[C@H](NC(=O)c1cc(-c2nc3cc(F)ccc3[nH]2)cc(N(C)S(C)(=O)=O)c1)c1ccccc1 | 5 | 786 nM | 2130 nM | 758 nM | 2070 nM | 230 nM | – |
| CC(C)(C)Nc1c(-c2cccc(-c3nc4ccccc4[nH]3)c2)nc2ccccn12 | – | 514 nM | 3780 nM | 495 nM | 3670 nM | – | – |
| C[C@H](NC(=O)c1cc(-c2ncc(-c3cccc(F)c3)[nH]2)cc(N(C)S(C)(=O)=O)c1)c1ccccc1 | – | 187 nM | 1870 nM | 180 nM | 1820 nM | – | – |
| CC(C)(C)Nc1c(-c2cccc(-c3nc4ccc(F)cc4[nH]3)c2)nc2ccccn12 | – | 312 nM | 4230 nM | 301 nM | 4110 nM | 930 nM | – |
| COc1ccc2[nH]c(-c3cc(C(=O)N[C@@H](C)c4ccccc4)cc(N(C)S(C)(=O)=O)c3)nc2c1 | 5 | 545 nM | 2420 nM | 525 nM | 2350 nM | – | – |
| Fc1ccc2nc(-c3cccc(-c4cn5ccc(F)cc5n4)c3)[nH]c2c1 [listing 2 of 2 here] | – | 18 nM | 3670 nM | 17 nM | 3570 nM | 37 nM | – |
| c1cc(-c2cn3ccccc3n2)cc(-c2nc3ccccc3[nH]2)c1 | – | 961 nM | 3890 nM | 926 nM | 3780 nM | 1550 nM | – |

Further lines, results first:

| Ratio IC50 [1] | IC50 [2] | IC50 [3] | Ki [4] | Ki [5] | EC50 [6] | solubility [7] | Structure (SMILES) |
| --- | --- | --- | --- | --- | --- | --- | --- |
| 204 | – | – | – | – | – | – | Fc1ccc2nc(-c3cccc(-c4cn5ccc(F)cc5n4)c3)[nH]c2c1 [listing 1 of 2 here] |
| – | 26 nM | 3320 nM | 25 nM | 3220 nM | 30 nM | – | COc1ccc2nc(-c3cccc(-c4cn5ccccc5n4)c3)[nH]c2c1 |
| – | 77 nM | 2350 nM | 62 nM | 2280 nM | 179 nM | – | COc1cccc(-c2c[nH]c(-c3cc(C(=O)N[C@@H](C)c4ccccc4)cc(N(C)S(C)(=O)=O)c3)n2)c1 |
| – | 2480 nM | 3720 nM | 2390 nM | 3620 nM | – | – | CC(C)(C)Nc1c(-c2ccc(-c3nc4ccc(F)cc4[nH]3)cc2)nc2ccccn12 |
| – | 35 nM | 3170 nM | 34 nM | 3080 nM | 120 nM | – | Fc1ccc2nc(-c3cccc(-c4cn5ccccc5n4)c3)[nH]c2c1 |
| 23 | 178 nM | 4120 nM | 253 nM | 4000 nM | 310 nM | – | COc1ccc2nc(-c3cccc(-c4nc5ccccn5c4NC(C)(C)C)c3)[nH]c2c1 |
| – | 1080 nM | 2130 nM | 1040 nM | 2070 nM | – | – | C[C@H](NC(=O)c1cc(-c2nc3ccccc3[nH]2)cc(N(C)S(C)(=O)=O)c1)c1ccccc1 |
| – | 315 nM | 1790 nM | 304 nM | 1730 nM | 450 nM | – | C[C@H](NC(=O)c1cc(-c2nc(-c3ccccc3)c[nH]2)cc(N(C)S(C)(=O)=O)c1)c1ccccc1 |
| 30 | – | – | – | – | – | – | COc1cccc(-c2cnc(-c3cc(C(=O)N[C@@H](C)c4ccccc4)cc(N(C)S(C)(=O)=O)c3)[nH]2)c1 |
